Measured values as given in ChEMBL document CHEMBL2417386, “Novel conjugated quinoline-indoles compromise Plasmodium falciparum mitochondrial function and show promising antimalarial activity” (J Med Chem, 2013).

How the values were obtained:
Plasmodium falciparum [1] = assay: Antimalarial activity against trophozoite stage of Plasmodium falciparum 3D7 infected in RBC assessed as growth inhibition after 5 hrs by SYBR Green-I fluorescence assay; assay type: functional, organism-based; settings: 3D7, 5 h
Outline: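 Trophozoite-stage parasites pulsed with compound for 5 h. Drug then washed out and parasites cultured a further 43 h before survival was assessed.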

[2] = Inhibition of beta-hematin formation after 24 hrs by spectrophotometric analysis in presence of nonidet P40; assay type: functional
Plasmodium falciparum [3] = assay: Ratio of IC50 for trophozoite stage of Plasmodium falciparum 3D7 infected in RBC after 5 hrs in presence of 0.2 uM ALLN to IC50 for trophozoite stage of Plasmodium falciparum 3D7 infected in RBC after 5 hrs in absence of ALLN; assay type: functional
Outline: (§1)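 Trophozoite-stage parasites pulsed 5 h with compound, with or without ALLN (0.2 or 5 μM). Drug and ALLN then removed; culture continued a further 43 h before survival was assessed. Antagonism expressed as the ratio of IC50 with ALLN to IC50 without ALLN.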

Plasmodium falciparum [4] = assay: Antimalarial activity against Plasmodium falciparum K1 infected in RBC assessed as growth inhibition after 48 hrs by SYBR Green-I fluorescence assay; assay type: functional, organism-based; settings: K1, 48 h
Outline: (§2)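 Parasite-infected red cells exposed to compound for 48 h; growth read by SYBR Green-I fluorescence; IC50 derived. Where a ± is given, it is the standard deviation of three individual experiments.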

Plasmodium falciparum [5] = assay: Antimalarial activity against Plasmodium falciparum 3D7 infected in RBC assessed as growth inhibition after 48 hrs by SYBR Green-I fluorescence assay; assay type: functional, organism-based; settings: 3D7, 48 h; outline: as §2
Plasmodium falciparum [6] = assay: Ratio of IC50 for trophozoite stage of Plasmodium falciparum 3D7 infected in RBC after 5 hrs in presence of 5 uM ALLN to IC50 for trophozoite stage of Plasmodium falciparum 3D7 infected in RBC after 5 hrs in absence of ALLN; assay type: functional; outline: as §1
Plasmodium falciparum [7] = assay: Resistant index, ratio of IC50 for Plasmodium falciparum K1 to IC50 for Plasmodium falciparum 3D7; assay type: functional
Outline: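 Ratio of K1 to 3D7 IC50 values. Each IC50 comes from a 48 h drug exposure of the P. falciparum strain, with growth read by SYBR Green-I fluorescence. Where spread is given, it is the standard deviation of three individual experiments.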

Plasmodium falciparum [8] = assay: Ratio of IC50 for trophozoite stage of Plasmodium falciparum 3D7 infected in RBC after 5 hrs to IC50 for Plasmodium falciparum 3D7 infected in RBC after 48 hrs; assay type: functional
[9] = Selectivity index, ratio of IC50 for HEK293 cells to IC50 for Plasmodium falciparum 3D7 after 72 hrs; assay type: toxicity, cell-based; settings: human, read-out: Ratio IC50
Outline: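 Parasite (3D7) viability assay and HEK293 viability assay, each with a 72 h exposure. Index taken as the ratio of the IC50 values, HEK293 over 3D7.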

Plasmodium falciparum [10] = assay: Antimalarial activity against mid to late trophozoite stage of Plasmodium falciparum 3D7 infected in RBC assessed as nonviable parasite at 0.56 uM after 0.5 hrs by SYTO 61 staining-based flow cytometric analysis relative to untreated control; assay type: functional
Plasmodium falciparum [11] = assay: Antimalarial activity against mid to late trophozoite stage of Plasmodium falciparum 3D7 infected in RBC assessed as abnormal mitochondria at 5 uM after 0.5 hrs by MitoTracker Red CMXRos-based fluorescence microscopic analysis relative to untreated control; assay type: functional
Plasmodium falciparum [12] = assay: Antimalarial activity against mid to late trophozoite stage of Plasmodium falciparum 3D7 infected in RBC assessed as abnormal mitochondria at 0.56 uM after 0.5 hrs by MitoTracker Red CMXRos-based fluorescence microscopic analysis relative to untreated control; assay type: functional
Plasmodium falciparum [13] = assay: Antimalarial activity against mid to late trophozoite stage of Plasmodium falciparum 3D7 infected in RBC assessed as nonviable parasite at 5 uM after 0.5 hrs by SYTO 61 staining-based flow cytometric analysis relative to untreated control; assay type: functional
Plasmodium falciparum [14] = assay: Antimalarial activity against mid to late trophozoite stage of Plasmodium falciparum 3D7 infected in RBC assessed as abnormal mitochondria at 1.7 uM after 0.5 hrs by MitoTracker Red CMXRos-based fluorescence microscopic analysis relative to untreated control; assay type: functional
Plasmodium falciparum [15] = assay: Gametocytocidal activity against synchronous stage 1 to 3 of transgenic Plasmodium falciparum NF54 gametocyte harboring pfs16 promoter assessed as parasite viability after 72 hrs by luciferase reporter gene assay; assay type: functional, organism-based; settings: NF54, 72 h
Plasmodium falciparum [16] = assay: Antimalarial activity against mid to late trophozoite stage of Plasmodium falciparum 3D7 infected in RBC assessed as nonviable parasite at 15 uM after 0.5 hrs by SYTO 61 staining-based flow cytometric analysis relative to untreated control; assay type: functional
Plasmodium falciparum [17] = assay: Antimalarial activity against mid to late trophozoite stage of Plasmodium falciparum 3D7 infected in RBC assessed as nonviable parasite at 1.7 uM after 0.5 hrs by SYTO 61 staining-based flow cytometric analysis relative to untreated control; assay type: functional
Plasmodium falciparum [18] = assay: Gametocytocidal activity against synchronous stage 4 to 5 of transgenic Plasmodium falciparum NF54 gametocyte harboring pfs16 promoter assessed as parasite viability after 72 hrs by MitoTracker Red CMXRos-based assay; assay type: functional, organism-based; settings: NF54, 72 h
Plasmodium falciparum [19] = assay: Antimalarial activity against mid to late trophozoite stage of Plasmodium falciparum 3D7 infected in RBC assessed as abnormal mitochondria at 15 uM after 0.5 hrs by MitoTracker Red CMXRos-based fluorescence microscopic analysis relative to untreated control; assay type: functional
Plasmodium falciparum [20] = assay: Antimalarial activity against mid to late trophozoite stage of Plasmodium falciparum 3D7 infected in RBC assessed as nonviable parasite at 3 uM after 0.5 hrs by SYTO 61 staining-based flow cytometric analysis relative to untreated control; assay type: functional
Plasmodium falciparum [21] = assay: Gametocytocidal activity against asexual stage of transgenic Plasmodium falciparum NF54 gametocyte harboring pfs16 promoter assessed as parasite viability after 72 hrs by luciferase reporter gene assay; assay type: functional, organism-based; settings: NF54, 72 h
Plasmodium falciparum [22] = assay: Antimalarial activity against mid to late trophozoite stage of Plasmodium falciparum 3D7 infected in RBC assessed as nonviable parasite at 0.6 uM after 0.5 hrs by SYTO 61 staining-based flow cytometric analysis relative to untreated control; assay type: functional
Plasmodium falciparum [23] = assay: Antimalarial activity against mid to late trophozoite stage of Plasmodium falciparum 3D7 infected in RBC assessed as abnormal mitochondria at 3 uM after 0.5 hrs by MitoTracker Red CMXRos-based fluorescence microscopic analysis relative to untreated control; assay type: functional
Plasmodium falciparum [24] = assay: Antimalarial activity against mid to late trophozoite stage of Plasmodium falciparum 3D7 infected in RBC assessed as abnormal mitochondria at 0.6 uM after 0.5 hrs by MitoTracker Red CMXRos-based fluorescence microscopic analysis relative to untreated control; assay type: functional
Plasmodium falciparum [25] = assay: Antimalarial activity against mid to late trophozoite stage of Plasmodium falciparum 3D7 infected in RBC assessed as abnormal mitochondria at 20 uM after 0.5 hrs by MitoTracker Red CMXRos-based fluorescence microscopic analysis relative to untreated control; assay type: functional
Plasmodium falciparum [26] = assay: Antimalarial activity against mid to late trophozoite stage of Plasmodium falciparum 3D7 infected in RBC assessed as abnormal mitochondria at 1000 uM after 0.5 hrs by MitoTracker Red CMXRos-based fluorescence microscopic analysis relative to untreated control; assay type: functional
Plasmodium falciparum [27] = assay: Antimalarial activity against mid to late trophozoite stage of Plasmodium falciparum 3D7 infected in RBC assessed as nonviable parasite at 200 uM after 0.5 hrs by SYTO 61 staining-based flow cytometric analysis relative to untreated control; assay type: functional
Plasmodium falciparum [28] = assay: Antimalarial activity against mid to late trophozoite stage of Plasmodium falciparum 3D7 infected in RBC assessed as abnormal mitochondria at 0.005 uM after 0.5 hrs by MitoTracker Red CMXRos-based fluorescence microscopic analysis relative to untreated control; assay type: functional
Plasmodium falciparum [29] = assay: Antimalarial activity against mid to late trophozoite stage of Plasmodium falciparum 3D7 infected in RBC assessed as nonviable parasite at 0.005 uM after 0.5 hrs by SYTO 61 staining-based flow cytometric analysis relative to untreated control; assay type: functional
Plasmodium falciparum [30] = assay: Gametocytocidal activity against synchronous stage 4 to 5 of transgenic Plasmodium falciparum NF54 gametocyte harboring pfs16 promoter assessed as inhibition of parasite viability at 60 uM after 72 hrs by MitoTracker Red CMXRos-based assay relative to control; assay type: functional; settings: NF54, 72 h
Plasmodium falciparum [31] = assay: Antimalarial activity against mid to late trophozoite stage of Plasmodium falciparum 3D7 infected in RBC assessed as nonviable parasite at 40 uM after 0.5 hrs by SYTO 61 staining-based flow cytometric analysis relative to untreated control; assay type: functional
Plasmodium falciparum [32] = assay: Antimalarial activity against mid to late trophozoite stage of Plasmodium falciparum 3D7 infected in RBC assessed as abnormal mitochondria at 200 uM after 0.5 hrs by MitoTracker Red CMXRos-based fluorescence microscopic analysis relative to untreated control; assay type: functional
Plasmodium falciparum [33] = assay: Antimalarial activity against mid to late trophozoite stage of Plasmodium falciparum 3D7 infected in RBC assessed as nonviable parasite at 1000 uM after 0.5 hrs by SYTO 61 staining-based flow cytometric analysis relative to untreated control; assay type: functional
Plasmodium falciparum [34] = assay: Antimalarial activity against mid to late trophozoite stage of Plasmodium falciparum 3D7 infected in RBC assessed as abnormal mitochondria at 40 uM after 0.5 hrs by MitoTracker Red CMXRos-based fluorescence microscopic analysis relative to untreated control; assay type: functional

## CCN(CC)CCCC(C)Nc1cc(/C=C/c2c[nH]c3ccccc23)nc2ccccc12 (stereo not given)
Plasmodium falciparum [1]
  IC50: 0.17 µM
[2]
  IC50: 1100 µM
Plasmodium falciparum [3]
  Ratio IC50: 1.6
Plasmodium falciparum [4]
  IC50: 0.33 µM
Plasmodium falciparum [5]
  IC50: 0.1 µM
Plasmodium falciparum [6]
  Ratio IC50: 2.6
Plasmodium falciparum [7]
  Ratio IC50: 3
Plasmodium falciparum [8]
  Ratio IC50: 1.7
[9]
  selectivity ratio at 72 h: 87

## Nc1cc(CCc2c[nH]c3ccccc23)nc2ccccc12
Plasmodium falciparum [4]
  IC50: 2.2 µM
Plasmodium falciparum [5]
  IC50: 0.9 µM
[9]
  selectivity ratio at 72 h: 67

## Cc1[nH]c2ccccc2c1/C=C/c1cc(N)c2ccccc2[n+]1C.[I-]
Plasmodium falciparum [1]
  IC50: 0.73 µM
[2]
  IC50: 220 µM
Plasmodium falciparum [10]
  Activity: 18%
Plasmodium falciparum [3]
  Ratio IC50: 1
Plasmodium falciparum [11]
  Activity: 97%
Plasmodium falciparum [12]
  Activity: 43%
Plasmodium falciparum [4]
  IC50: 0.23 µM
Plasmodium falciparum [5]
  IC50: 0.17 µM
Plasmodium falciparum [6]
  Ratio IC50: 1.7
Plasmodium falciparum [13]
  Activity: 66%
Plasmodium falciparum [7]
  Ratio IC50: 1.3
Plasmodium falciparum [14]
  Activity: 86%
Plasmodium falciparum [8]
  Ratio IC50: 4.3
Plasmodium falciparum [15]
  IC50: 0.35 µM
Plasmodium falciparum [16]
  Activity: 86%
Plasmodium falciparum [17]
  Activity: 42%
Plasmodium falciparum [18]
  IC50: 1.9 µM
[9]
  selectivity ratio at 72 h: 18
Plasmodium falciparum [19]
  Activity: 99%

## C[n+]1c(/C=C/c2c[nH]c3ccccc23)cc(N)c2ccccc21.[I-]
Plasmodium falciparum [1]
  IC50: 1 µM
[2]
  IC50: 1400 µM
Plasmodium falciparum [20]
  Activity: 73%
Plasmodium falciparum [3]
  Ratio IC50: 1.5
Plasmodium falciparum [4]
  IC50: 0.12 µM
Plasmodium falciparum [5]
  IC50: 0.2 µM
Plasmodium falciparum [6]
  Ratio IC50: 3
Plasmodium falciparum [7]
  Ratio IC50: 0.6
Plasmodium falciparum [8]
  Ratio IC50: 5
Plasmodium falciparum [15]
  IC50: 0.3 µM
Plasmodium falciparum [16]
  Activity: 81%
Plasmodium falciparum [21]
  IC50: 0.1 µM
Plasmodium falciparum [18]
  IC50: 4 µM
Plasmodium falciparum [22]
  Activity: 8%
Plasmodium falciparum [23]
  Activity: 91%
Plasmodium falciparum [24]
  Activity: 18%
[9]
  selectivity ratio at 72 h: 35
Plasmodium falciparum [19]
  Activity: 100%

## CNc1cc(/C=C/c2c(C)[nH]c3ccccc23)[n+](C)c2ccccc12
Plasmodium falciparum [4]
  IC50: 1.6 µM
Plasmodium falciparum [5]
  IC50: 1.4 µM
[9]
  selectivity ratio at 72 h: 16

## C[C@H]1[C@H](OC(=O)CCC(=O)O)O[C@@H]2O[C@@]3(C)CC[C@H]4[C@H](C)CC[C@@H]1[C@@]24OO3 [ARTESUNATE]
Plasmodium falciparum [18]
  IC50: 0.008 µM

## N#CC(C#N)=NNc1cccc(Cl)c1 [CARBONYL CYANIDE M-CHLOROPHENYLHYDRAZONE]
Plasmodium falciparum [25]
  Activity: 74%

## CCN(CC)CCCC(C)Nc1ccnc2cc(Cl)ccc12 (stereo not given) [CHLOROQUINE]
Plasmodium falciparum [26]
  Activity: 8%
[2]
  IC50: 30 µM
Plasmodium falciparum [27]
  Activity: 36%
Plasmodium falciparum [28]
  Activity: 12%
Plasmodium falciparum [29]
  Activity: 84%
Plasmodium falciparum [30]
  inhibition at 60 µM: 100%
Plasmodium falciparum [31]
  Activity: 23%
Plasmodium falciparum [32]
  Activity: 5%
Plasmodium falciparum [33]
  Activity: 85%
Plasmodium falciparum [34]
  Activity: 0%

## CN(C)c1ccc2nc3ccc(N(C)C)cc3[s+]c2c1.[Cl-] [METHYLENE BLUE ANHYDROUS]
Plasmodium falciparum [1]
  IC50: 0.03 µM
Plasmodium falciparum [3]
  Ratio IC50: 2.1
Plasmodium falciparum [4]
  IC50: 0.008 µM
Plasmodium falciparum [5]
  IC50: 0.02 µM
Plasmodium falciparum [6]
  Ratio IC50: 3.2
Plasmodium falciparum [8]
  Ratio IC50: 1.5
